Reference: ChEMBL document CHEMBL5058577, “EUbOPEN Chemogenomics Library 2 (Multiplex)” (2022)

System: Fibroblast
Test: Multiplex assay against human fibroblast
Format: toxicity, cell-based
Procedure, shortened: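 Per cents of healthy-nucleus cells form the tubulin, mitochondrial-mass and membrane-permeability phenotype values. Live cells were stained at seeding with Hoechst33342, BioTracker Green Microtubule Cytoskeleton Dye, MitoTracker Red and Annexin V Alexa Fluor 680. After compound addition they were imaged on a CQ1 microscope at 37°C and 5% CO2, and CellPathfinder machine-learning gating split them into Hoechst high-intensity objects or normal cells, normal cells into healthy, pyknosed or fragmented nuclei, and pyknosed cells into mitotic or apoptotic.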

[1] = 12 h, 1 µM, compound concentration 1 uM, replicate 1
[2] = 12 h, 1 µM, compound concentration 1 uM, replicate 2
[3] = 12 h, 10 µM, compound concentration 10 uM, replicate 1
[4] = 12 h, 10 µM, compound concentration 10 uM, replicate 2
[5] = 24 h, 1 µM, compound concentration 1 uM, replicate 1
[6] = 24 h, 1 µM, compound concentration 1 uM, replicate 2
[7] = 24 h, 10 µM, compound concentration 10 uM, replicate 1
[8] = 24 h, 10 µM, compound concentration 10 uM, replicate 2
[9] = 48 h, 1 µM, compound concentration 1 uM, replicate 1
[10] = 48 h, 1 µM, compound concentration 1 uM, replicate 2
[11] = 48 h, 10 µM, compound concentration 10 uM, replicate 1
[12] = 48 h, 10 µM, compound concentration 10 uM, replicate 2

## CN1CCN(c2nc3cc(C(F)(F)F)ccc3n3cccc23)CC1.O=C(O)/C=C\C(=O)O.O=C(O)/C=C\C(=O)O
[1]
  Population Apoptotic (%): 50%
  Population Fragmented Nuclei (%): 18%
  Population Healthy Nuclei (%): 71%
  Population Hoechst High Intensity Objects (%): 0%
  Population Membrane Permeable-Phenotype (%): 0%
  Population Mitochondria Different-Phenotype (%): 5%
  Population Mitotic Cells (%): 50%
  Population Normal (%): 99%
  Population Pyknosed Nuclei (%): 9%
  Population Tubulin-Different-Phenotype (%): 27%
  Total Cell Count: 146
[2]
  Population Apoptotic (%): 26%
  Population Fragmented Nuclei (%): 24%
  Population Healthy Nuclei (%): 46%
  Population Hoechst High Intensity Objects (%): 6%
  Population Membrane Permeable-Phenotype (%): 6%
  Population Mitochondria Different-Phenotype (%): 4%
  Population Mitotic Cells (%): 73%
  Population Normal (%): 93%
  Population Pyknosed Nuclei (%): 30%
  Population Tubulin-Different-Phenotype (%): 47%
  Total Cell Count: 107
[3]
  Population Apoptotic (%): 40%
  Population Fragmented Nuclei (%): 29%
  Population Healthy Nuclei (%): 59%
  Population Hoechst High Intensity Objects (%): 2%
  Population Membrane Permeable-Phenotype (%): 0%
  Population Mitochondria Different-Phenotype (%): 25%
  Population Mitotic Cells (%): 59%
  Population Normal (%): 97%
  Population Pyknosed Nuclei (%): 10%
  Population Tubulin-Different-Phenotype (%): 69%
  Total Cell Count: 207
[4]
  Population Apoptotic (%): 60%
  Population Fragmented Nuclei (%): 35%
  Population Healthy Nuclei (%): 41%
  Population Hoechst High Intensity Objects (%): 4%
  Population Membrane Permeable-Phenotype (%): 4%
  Population Mitochondria Different-Phenotype (%): 38%
  Population Mitotic Cells (%): 40%
  Population Normal (%): 95%
  Population Pyknosed Nuclei (%): 22%
  Population Tubulin-Different-Phenotype (%): 85%
  Total Cell Count: 117
[5]
  Population Apoptotic (%): 66%
  Population Fragmented Nuclei (%): 16%
  Population Healthy Nuclei (%): 72%
  Population Hoechst High Intensity Objects (%): 1%
  Population Membrane Permeable-Phenotype (%): 0%
  Population Mitochondria Different-Phenotype (%): 2%
  Population Mitotic Cells (%): 33%
  Population Normal (%): 98%
  Population Pyknosed Nuclei (%): 10%
  Population Tubulin-Different-Phenotype (%): 23%
  Total Cell Count: 142
[6]
  Population Apoptotic (%): 40%
  Population Fragmented Nuclei (%): 35%
  Population Healthy Nuclei (%): 42%
  Population Hoechst High Intensity Objects (%): 6%
  Population Membrane Permeable-Phenotype (%): 7%
  Population Mitochondria Different-Phenotype (%): 7%
  Population Mitotic Cells (%): 59%
  Population Normal (%): 93%
  Population Pyknosed Nuclei (%): 22%
  Population Tubulin-Different-Phenotype (%): 43%
  Total Cell Count: 104
[7]
  Population Apoptotic (%): 77%
  Population Fragmented Nuclei (%): 24%
  Population Healthy Nuclei (%): 64%
  Population Hoechst High Intensity Objects (%): 6%
  Population Membrane Permeable-Phenotype (%): 0%
  Population Mitochondria Different-Phenotype (%): 32%
  Population Mitotic Cells (%): 22%
  Population Normal (%): 93%
  Population Pyknosed Nuclei (%): 10%
  Population Tubulin-Different-Phenotype (%): 75%
  Total Cell Count: 214
[8]
  Population Apoptotic (%): 63%
  Population Fragmented Nuclei (%): 37%
  Population Healthy Nuclei (%): 43%
  Population Hoechst High Intensity Objects (%): 1%
  Population Membrane Permeable-Phenotype (%): 6%
  Population Mitotic Cells (%): 36%
  Population Normal (%): 98%
  Population Pyknosed Nuclei (%): 19%
  Population Tubulin-Different-Phenotype (%): 86%
  Total Cell Count: 117
[9]
  Population Apoptotic (%): 44%
  Population Fragmented Nuclei (%): 25%
  Population Healthy Nuclei (%): 63%
  Population Hoechst High Intensity Objects (%): 2%
  Population Membrane Permeable-Phenotype (%): 1%
  Population Mitochondria Different-Phenotype (%): 2%
  Population Mitotic Cells (%): 55%
  Population Normal (%): 97%
  Population Pyknosed Nuclei (%): 11%
  Population Tubulin-Different-Phenotype (%): 22%
  Total Cell Count: 162
[10]
  Population Apoptotic (%): 42%
  Population Fragmented Nuclei (%): 37%
  Population Healthy Nuclei (%): 40%
  Population Hoechst High Intensity Objects (%): 3%
  Population Membrane Permeable-Phenotype (%): 0%
  Population Mitotic Cells (%): 57%
  Population Normal (%): 96%
  Population Pyknosed Nuclei (%): 21%
  Population Tubulin-Different-Phenotype (%): 57%
  Total Cell Count: 102
[11]
  Population Apoptotic (%): 77%
  Population Fragmented Nuclei (%): 22%
  Population Healthy Nuclei (%): 68%
  Population Hoechst High Intensity Objects (%): 7%
  Population Membrane Permeable-Phenotype (%): 0%
  Population Mitochondria Different-Phenotype (%): 28%
  Population Mitotic Cells (%): 22%
  Population Normal (%): 92%
  Population Pyknosed Nuclei (%): 9%
  Population Tubulin-Different-Phenotype (%): 77%
  Total Cell Count: 211
[12]
  Population Apoptotic (%): 63%
  Population Fragmented Nuclei (%): 33%
  Population Healthy Nuclei (%): 57%
  Population Hoechst High Intensity Objects (%): 5%
  Population Membrane Permeable-Phenotype (%): 1%
  Population Mitochondria Different-Phenotype (%): 23%
  Population Mitotic Cells (%): 36%
  Population Normal (%): 94%
  Population Tubulin-Different-Phenotype (%): 85%
  Total Cell Count: 118
